From ChEMBL document CHEMBL1126568, “Nucleosides and nucleotides. 122. 2'-C-cyano-2'-deoxy-1-beta-D-arabinofuranosylcytosine and its derivatives. A new class of nucleoside with a broad antitumor spectrum” (J Med Chem, 1993) come the findings set out here.

Common to all, as to type: functional
The subject of assay [1] is Mus musculus. Nature of the assay: Percent inhibition against M5076 mouse reticulum cell sarcoma after administration at 40 mg/kg orally on day 20. The note with it: M5076, 480 h, route oral. The method in brief: (§1)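 Female BD2F1 mice (7-8 weeks, 20-25 g) were given 1 × 10^6 viable M5076 cells s.c. in the axillary region. Drug in saline or 5% DMA/0.5% CMC was given orally on days 1, 4, 7, 10, 13 and 16, with six mice per group and untreated controls. Tumor volume = 0.5 × length × width². Inhibition on day 20 = (1 − Vt/Vc) × 100.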

Assay [2] has as its system Mus musculus. Nature of the assay: Weight change in M5076 mouse reticulum cell sarcoma after administration at 40 mg/kg orally. As to conditions: route oral. Summed up:
(§2)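 Mice were female BD2F1 bearing s.c. M5076 sarcoma (1 × 10^6 cells) and given oral drug on days 1, 4, 7, 10, 13 and 16. Body weight change (g) = average body weight on day 20 minus average on day 1.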

For assay [3], the system named is Mus musculus. In words: Percent inhibition against M5076 mouse reticulum cell sarcoma after administration at 50 mg/kg orally on day 20. As to conditions: M5076, 480 h, route oral. The method in brief:
as §1

For assay [4], the system named is Mus musculus. Nature of the assay: Percent inhibition against M5076 mouse reticulum cell sarcoma after administration at 30 mg/kg orally on day 20. The note with it: M5076, 480 h, route oral. The method in brief: as §1
In assay [5] the test system is Mus musculus. Nature of the assay: Percent treated was determined after administration at 50 mg/kg orally. The note with it: route oral. The method in brief: (§3)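 In female BD2F1 mice bearing s.c. M5076 sarcoma (1 × 10^6 cells), drug was given orally on days 1, 4, 7, 10, 13 and 16, with six mice per treated group and nine untreated controls. T/C (%) = median survival day of treated mice / median survival day of untreated controls × 100.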

Assay [6] concerns Mus musculus. In words: Tested for 60-day survivors after administration at 40 mg/kg orally in M5076 mouse reticulum cell sarcoma. As to conditions: route oral. The method in brief:
(§4)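 Female BD2F1 mice were implanted s.c. with 1 × 10^6 M5076 cells and dosed orally on days 1, 4, 7, 10, 13 and 16. Vehicle was saline or 5% DMA in 0.5% CMC. Groups had six mice (three at 400 mg/kg), with nine untreated controls. The number of mice alive at 60 days was counted.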

Assay [7] relates to Mus musculus. Nature of the assay: Percent treated was determined after administration at 30 mg/kg orally. The note with it: route oral. The method in brief:
as §3

Assay [8] has as its system Mus musculus. In words: Percent treated was determined after administration at 10 mg/kg orally. As to conditions: route oral. The method in brief: as §3
Assay [9] deals with Mus musculus. In words: Percent treated was determined after administration at 20 mg/kg orally. The note with it: route oral. Summed up: as §3
Assay [10] relates to Mus musculus. Nature of the assay: Weight change in M5076 mouse reticulum cell sarcoma after administration at 20 mg/kg orally. The note with it: route oral. Summed up:
as §2

Assay [11] has as its system Mus musculus. In words: Tested for 60-day survivors after administration at 10 mg/kg orally in M5076 mouse reticulum cell sarcoma. The note with it: route oral. Summed up:
as §4

In assay [12] the test system is Mus musculus. In words: Tested for 60-day survivors after administration at 20 mg/kg orally in M5076 mouse reticulum cell sarcoma. As to conditions: route oral. The method in brief:
as §4

In assay [13] the test system is Mus musculus. Nature of the assay: Percent inhibition against M5076 mouse reticulum cell sarcoma after administration at 20 mg/kg orally on day 20. As to conditions: M5076, 480 h, route oral. Summed up: as §1
The test system of assay [14] is Mus musculus. Nature of the assay: Weight change in M5076 mouse reticulum cell sarcoma after administration at 30 mg/kg orally. As to conditions: route oral. The method in brief: as §2
Assay [15] concerns Mus musculus. In words: Tested for 60-day survivors after administration at 30 mg/kg orally in M5076 mouse reticulum cell sarcoma. The note with it: route oral. The method in brief:
as §4

Assay [16] deals with Mus musculus. In words: Percent treated was determined after administration at 40 mg/kg orally. The note with it: route oral. The method in brief: as §3
Assay [17] concerns Mus musculus. Nature of the assay: Weight change in M5076 mouse reticulum cell sarcoma after administration at 50 mg/kg orally. The note with it: route oral. The method in brief:
as §2

Assay [18] deals with Mus musculus. Nature of the assay: Tested for 60-day survivors after administration at 50 mg/kg orally in M5076 mouse reticulum cell sarcoma. The note with it: route oral. Summed up: as §4
Assay [19] has as its system Mus musculus. Nature of the assay: Weight change in M5076 mouse reticulum cell sarcoma after administration at 10 mg/kg orally. As to conditions: route oral. Summed up:
as §2

For assay [20], the system named is Mus musculus. Nature of the assay: Percent inhibition against M5076 mouse reticulum cell sarcoma after administration at 10 mg/kg orally on day 20. As to conditions: M5076, 480 h, route oral. Summed up: as §1

The inhibition in vivo is the relative decrease from the control value, in per cent. The low end stands for a response near the control, the high end for a response far below the control. By T/C is commonly meant the result in the treated group divided by that in the control group, in per cent. `O=c1[nH]cc(F)c(=O)[nH]1` [FLUOROURACIL] yielded an inhibition in vivo at 40 mg/kg in the assay with Mus musculus [1] of 17%. Also, the Weight change in the assay with Mus musculus [2] worked out at 2.1 g; with Mus musculus [10], 2.2 g; in the assay with Mus musculus [14] it was 2.4 g; in the assay on Mus musculus [17], 1.4 g; in the assay on Mus musculus [19], 2.4 g. The molecule also yielded an inhibition in vivo at 50 mg/kg with Mus musculus [3] of 28%. The molecule also registered an inhibition in vivo at 30 mg/kg in the assay with Mus musculus [4] of 9%. Further, the T/C amounted to 79% in the assay with Mus musculus [5]; 86% with Mus musculus [7]; 94% with Mus musculus [8]; 85% in the assay on Mus musculus [9]; 79% with Mus musculus [16]. In addition, the Survivors in the assay on Mus musculus [6], with Mus musculus [11], in the assay with Mus musculus [12], in the assay with Mus musculus [15] and with Mus musculus [18] was 6 throughout. In the assay with Mus musculus [13], this molecule came in with an inhibition in vivo at 20 mg/kg of 6%. 10 mg/kg produced 1% inhibition in vivo in the assay on Mus musculus [20].
